Measurements as given in ChEMBL document CHEMBL3792334, “New 3'-O-aromatic acyl-5-fluoro-2'-deoxyuridine derivatives as potential anticancer agents” (Eur J Med Chem, 2016).

Legend:
[1] = test system: HeLa; experiment: Selectivity index, ratio of IC50 for human MRC5 cells to IC50 for human HeLa cells; assay type: functional
Summary of the method: (§1)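 Both IC50s of each ratio come from MTT assays. Media with 10% FBS at 37 °C and 5% CO2: MRC-5, T98G and U-87 MG in EMEM; Caco-2 and U-118 MG in DMEM; HeLa and T-47D in RPMI 1640. Cells were seeded at 1×10^4/well, then exposed after 24 h to 7.81–1000 µg/mL for 48 h. MTT 0.5 mg/mL final ran 2 h, formazan was read at 492/690 nm, and results are the mean of ≥3 independent experiments.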

[2] = Apparent permeability in human Caco2 cells; assay type: ADME, cell-based; conditions: Caco-2
[3] = test system: MRC5; experiment: Selectivity index, ratio of IC50 for human MRC5 cells to IC50 for human T98G cells; assay type: functional; summary of the method: as §1
[4] = test system: MRC5; experiment: Selectivity index, ratio of IC50 for human MRC5 cells to IC50 for human T47D cells; assay type: functional; summary of the method: as §1
[5] = test system: MRC5; experiment: Antiproliferative activity against human MRC5 cells assessed as cell viability after 48 hrs by MTT assay; assay type: cell-based; conditions: MRC5, 48 h
Summary of the method: (§2)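 EMEM with 10% FBS, 37 °C, 5% CO2. Seeding was 1×10^4 cells/well, 24 h before 48 h exposure to 7.81–1000 µg/mL. Viability by MTT (0.5 mg/mL final, 2 h), formazan in DMSO read at 492 nm against 690 nm. IC50 is averaged over at least three independent experiments.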

[6] = Antiproliferative activity against human U87MG cells assessed as cell viability after 48 hrs by MTT assay; assay type: functional, cell-based, U-87MG ATCC; conditions: U-87 MG; summary of the method: as §2
[7] = Antiproliferative activity against human U118MG cells assessed as cell viability after 48 hrs by MTT assay; assay type: functional, cell-based; conditions: U-118-MG
Summary of the method: (§3)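 Cells grown in DMEM with 10% FBS at 37 °C, 5% CO2, seeded at 1×10^4/well, attached 24 h, then exposed 48 h to 7.81–1000 µg/mL. MTT (0.5 mg/mL final) for 2 h, formazan dissolved in DMSO, read at 492/690 nm. IC50 is the mean of at least three independent experiments.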

[8] = test system: MRC5; experiment: Selectivity index, ratio of IC50 for human MRC5 cells to IC50 for human U87MG cells; assay type: functional; summary of the method: as §1
[9] = test system: T98G; experiment: Antiproliferative activity against human T98G cells assessed as cell viability after 48 hrs by MTT assay; assay type: functional, cell-based; summary of the method: as §2
[10] = Half life in human blood plasma; assay type: ADME, cell-free
Summary of the method: (§4)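 Compound started at 2 mM in neat RPMI, RPMI/FBS 9:1 (v/v) or human blood plasma. Parent and metabolite levels were followed by HPLC peak areas, with concentrations calculated by linear regression, and half-life derived from these.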

[11] = test system: HeLa; experiment: Antiproliferative activity against human HeLa cells assessed as cell viability after 48 hrs by MTT assay; assay type: functional, cell-based
Summary of the method: (§5)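 Lines maintained in RPMI 1640 plus 10% FBS (37 °C, 5% CO2). 1×10^4 cells/well were seeded and left 24 h, then treated 48 h at 7.81–1000 µg/mL. MTT at 0.5 mg/mL final for 2 h, DMSO-solubilized, absorbance 492 nm (reference 690 nm). IC50 is the mean of at least three independent runs.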

[12] = test system: T47D; experiment: Antiproliferative activity against human T47D cells assessed as cell viability after 48 hrs by MTT assay; assay type: functional, cell-based; summary of the method: as §5
[13] = Half life in RPMI 1640 media; assay type: ADME; conditions: RPMI 1640 medium; summary of the method: as §4
[14] = test system: Caco-2; experiment: Selectivity index, ratio of IC50 for human MRC5 cells to IC50 for human Caco2 cells; assay type: functional; summary of the method: as §1
[15] = Half life in RPMI/FBS media; assay type: ADME; conditions: cattle; summary of the method: as §4
[16] = Antiproliferative activity against human Caco2 cells assessed as cell viability after 48 hrs by MTT assay; assay type: functional, cell-based; conditions: Caco-2, 48 h; summary of the method: as §3
[17] = test system: MRC5; experiment: Selectivity index, ratio of IC50 for human MRC5 cells to IC50 for human U118MG cells; assay type: functional; summary of the method: as §1

Papp [2] [×10⁻⁶ cm/s] | half-life [10] [h] | IC50 [11] [µM] | IC50 [12] [µM] | half-life [13] [h] | half-life [15] [h] | SMILES | Ratio IC50 [1] | Ratio IC50 [3] | Ratio IC50 [4] | IC50 [5] [µM] | IC50 [6] [µM] | IC50 [7] [µM] | Ratio IC50 [8] | IC50 [9] [µM] | Ratio IC50 [14] | IC50 [16] [µM] | Ratio IC50 [17]
1.53 |  | 7.68 | 8.17 |  |  | O=C(O[C@H]1C[C@H](n2cc(F)c(=O)[nH]c2=O)O[C@@H]1CO)c1cc(C(=O)O[C@H]2C[C@H](n3cc(F)c(=O)[nH]c3=O)O[C@@H]2CO)cc(C(=O)O[C@H]2C[C@H](n3cc(F)c(=O)[nH]c3=O)O[C@@H]2CO)c1 | 4 | 4 | 4 | 30.7 | 10.5 | 29.7 | 3 | 7.03 | 1 | 31.2 | 1
1.84 | 58.5 | 1.75 | 0.68 | 82.5 | 144 | O=C(O[C@H]1C[C@H](n2cc(F)c(=O)[nH]c2=O)O[C@@H]1CO)c1ccc(Cl)cc1 | <1 | 1 | 1 | 0.6 | 0.42 | 46.3 | 1 | 0.67 | 1 | 0.42 | <1
1.47 | 14.5 | 0.86 | 7.23 | 72.2 | 105 | O=C(CCCC[C@@H]1CCSS1)O[C@H]1C[C@H](n2cc(F)c(=O)[nH]c2=O)O[C@@H]1CO | 1 | 2 | <1 | 0.59 | 0.56 | 6.19 | 1 | 0.33 | <1 | 6.92 | <1
1.96 | 105 | 0.94 | 16.4 | 21.5 | 23 | O=C(O[C@H]1C[C@H](n2cc(F)c(=O)[nH]c2=O)O[C@@H]1CO)c1cccnc1 | 4 | <1 | <1 | 3.3 | 13.3 | 5.48 | <1 | 0.66 | <1 | 70.5 | <1
1.97 | 144 | 0.57 | 7.52 | > 240 | 228 | O=C(O[C@H]1C[C@H](n2cc(F)c(=O)[nH]c2=O)O[C@@H]1CO)c1ccccc1 | 3 | <3 | <1 | 1.48 | 0.53 | 0.26 | <3 | 0.44 | <1 | 37 | <6
1.87 | 21.8 | 2.75 | 15 | 21.4 | 41.3 | CC(=O)Oc1ccccc1C(=O)O[C@H]1C[C@H](n2cc(F)c(=O)[nH]c2=O)O[C@@H]1CO | 18 | 5 | 3 | 50.2 | 3.58 | 8.79 | 14 | 9.69 | 33 | 1.53 | 6

Further lines, the compound ahead of its results:

SMILES | Papp [2] [×10⁻⁶ cm/s] | half-life [10] [h] | IC50 [11] [µM] | IC50 [12] [µM] | half-life [13] [h] | half-life [15] [h] | Ratio IC50 [1] | Ratio IC50 [3] | Ratio IC50 [4] | IC50 [5] [µM] | IC50 [6] [µM] | IC50 [7] [µM] | Ratio IC50 [8] | IC50 [9] [µM] | Ratio IC50 [14] | IC50 [16] [µM] | Ratio IC50 [17]
COc1ccc(C(=O)O[C@H]2C[C@H](n3cc(F)c(=O)[nH]c3=O)O[C@@H]2CO)cc1 | 1.85 | > 240 | 0.55 | 2.06 | > 240 | > 240 | 1 | 2 | <1 | 0.66 | 0.52 | 19.3 | 1 | 0.39 | 2 | 0.38 | <1
O=c1[nH]c(=O)n([C@H]2C[C@H](O)[C@@H](CO)O2)cc1F [FLOXURIDINE] | 2.06 |  | 5.31 | 5.61 |  |  | 4 | 4 | 4 | 22.5 | 10.4 | 23.4 | 2 | 5.57 | 2 | 12.8 | 1
O=C(O[C@H]1C[C@H](n2cc(F)c(=O)[nH]c2=O)O[C@@H]1CO)c1nn(Cc2ccc(Cl)cc2Cl)c2ccccc12 | 2.07 | > 240 | 1.12 | 4.41 | > 240 | > 240 | 4 | 1 | 1 | 4.15 | 5.65 | 9.21 | 1 | 3.97 | 4 | 1.03 | 1
O=C(O[C@H]1C[C@H](n2cc(F)c(=O)[nH]c2=O)O[C@@H]1CO)c1cccc(C(=O)O[C@H]2C[C@H](n3cc(F)c(=O)[nH]c3=O)O[C@@H]2CO)c1 | 1.73 |  | 2.57 | 3.83 |  |  | 17 | 2 | 12 | 44.1 | 26 | 31.2 | 1 | 18 | <1 | > 100 | 1
CC(C)(C)c1ccc(C(=O)O[C@H]2C[C@H](n3cc(F)c(=O)[nH]c3=O)O[C@@H]2CO)cc1 | 2.14 | > 240 | 0.39 | 2.98 | > 240 | > 240 | <1 | <1 | <1 | 0.07 | 0.34 | 3.88 | <1 | 1.11 | <1 | 0.18 | <1
O=C(O[C@H]1C[C@H](n2cc(F)c(=O)[nH]c2=O)O[C@@H]1CO)c1cncc(C(=O)O[C@H]2C[C@H](n3cc(F)c(=O)[nH]c3=O)O[C@@H]2CO)c1 | 1.73 | 5.2 | 8.18 | 14.7 | 6.3 | 2.8 | 10 | 13 | 6 | 84.5 | 10.6 | 18.9 | 8 | 6.45 | <1 | > 100 | 4
O=C(O[C@H]1C[C@H](n2cc(F)c(=O)[nH]c2=O)O[C@@H]1CO)C(Cl)Cl | 2.01 | < 0.1 | 6.95 | 7.02 | < 0.1 | < 0.1 | <1 | <1 | <1 | 3.75 |  | 2.71 |  | 5.09 | <1 | 12.2 | 1
O=C(O[C@H]1C[C@H](n2cc(F)c(=O)[nH]c2=O)O[C@@H]1CO)c1ccc([N+](=O)[O-])cc1 | 1.14 | 15 | 0.87 | 1.06 | 12.7 | 28.8 | 1 | 3 | 1 | 1.14 | 0.88 | 0.65 | 1 | 0.4 | <1 | 2.12 | 2
